Test results published in PMC10203771 (Saudi Pharmaceutical Journal : SPJ, 2023).
Converted amounts (≈) assume the structure as drawn.

Legend:
[1] = DPPH free radical scavenging assay; conditions: t = 16 min
Method in brief: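 Radical scavenging was read by absorbance. Percent inhibition = (Abs0 − AbsT)/Abs0 × 100, where Abs0 is the control at t = 0 and AbsT is the sample with DPPH at t = 16 min.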

Escherichia coli = test: Antibacterial assay; format: cell-based; conditions: Gram-negative
Pseudomonas aeruginosa = test: Antibacterial assay; format: cell-based; conditions: Gram-negative
Proteus vulgaris = test: Antibacterial assay; format: cell-based; conditions: Gram-negative
Bacillus subtilis = test: Antibacterial assay; format: cell-based; conditions: Gram-positive
Staphylococcus aureus = test: Antibacterial assay; format: cell-based; conditions: Gram-positive
HT-29 cells [2] = test: Cell viability; format: cell-based; conditions: Homo sapiens, HT-29, read-out: IC50 (mean ± SD; n = 3)
Method in brief: (§1)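 Cells were grown in medium with 10% FBS and penicillin/streptomycin 100 units/mL, humidified, at 37 °C and 5% CO2; HT-29 and HEKa were in RPMI-1640. About 2000 cells/well were seeded in 96-well plates. Cells were rinsed once with PBS and five times with distilled water.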

HEKa cells = test: Cell viability; format: cell-based; conditions: Homo sapiens, read-out: IC50 (mean ± SD; n = 3)
Method in brief: as §1

HepG2 cells [3] = test: Cell cycle analysis; format: cell-based, human; conditions: HepG2, 48 h
HT-29 cells [4] = test: Cell cycle analysis; format: cell-based, human; conditions: HT-29, 48 h
Candida albicans = test: Antifungal assay; format: cell-based; conditions: C. albicans
Method in brief: (§2)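 Antifungal agar diffusion read as inhibition zone diameter in mm, with amphotericin B as positive control.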

C. tropicalis = test: Antifungal assay; format: cell-based, Candida tropicals
Method in brief: as §2

Aspergillus flavus = test: Antifungal assay; format: cell-based; conditions: A. flavus
Method in brief: as §2

Aspergillus niger = test: Antifungal assay; format: cell-based; conditions: A. niger
Method in brief: as §2

HepG2 cells [5] = test: Cell viability; format: cell-based; conditions: Homo sapiens, HepG2, read-out: IC50 (mean ± SD; n = 3)
Method in brief: as §1

PC-3 cells = test: Cell viability; format: cell-based; conditions: Homo sapiens, PC-3, read-out: IC50 (mean ± SD; n = 3)
Method in brief: as §1

SMILES	IC50 (DPPH free radical scavenging) [1] [µg/mL]	Inhibition zone (Escherichia coli) [mm]	Inhibition zone (Pseudomonas aeruginosa) [mm]	Inhibition zone (Proteus vulgaris) [mm]	Inhibition zone (Bacillus subtilis) [mm]	Inhibition zone (Staphylococcus aureus) [mm]	IC50 (HT-29 cells [2]) [µg/mL]	IC50 (HEKa cells) [µg/mL]	also measured
O=C1O[C@H]([C@@H](O)CO)C(O)=C1O [vitamin C]	14.2 (≈ 80.6 µM)	–	–	–	–	–	–	–	–
CC1(C)S[C@@H]2[C@H](NC(=O)[C@H](N)c3ccc(O)cc3)C(=O)N2[C@H]1C(=O)O [Amoxicillin]	–	33 ± 2.90	39 ± 2.40	30 ± 4.00	23 ± 6.40	20 ± 1.90	–	–	–
COc1cccc2c1C(=O)c1c(O)c3c(c(O)c1C2=O)C[C@@](O)(C(=O)CO)C[C@@H]3O[C@H]1C[C@H](N)[C@H](O)[C@H](C)O1 [Doxorubicin]	–	–	–	–	–	–	1.7 ± 0.02 (≈ 3.13 µM)	0.7 ± 0.04 (≈ 1.29 µM)	cell cycle arrest phase (HepG2 cells [3]): arrested in G2 phase; cell cycle arrest phase (HT-29 cells [4]): arrested in G2 phase
C[C@@H]1[C@H](O)[C@@H](C)/C=C/C=C/C=C/C=C/C=C/C=C/C=C/[C@H](O[C@@H]2O[C@H](C)[C@@H](O)[C@H](N)[C@@H]2O)C[C@@H]2O[C@](O)(C[C@@H](O)C[C@@H](O)[C@H](O)CC[C@@H](O)C[C@@H](O)CC(=O)O[C@H]1C)C[C@H](O)[C@H]2C(=O)O [amphotericin B]	–	–	–	–	–	–	–	–	diameter of inhibition zone (Candida albicans): 29 ± 0.90 mm; diameter of inhibition zone (C. tropicalis): 25 ± 0.87 mm; diameter of inhibition zone (Aspergillus flavus): 33 ± 1.11 mm; diameter of inhibition zone (Aspergillus niger): 41 ± 0.70 mm
CC1(C)C[C@H](O)C[C@@]2(C)OC(=O)C=C12 [Compound 3, loliolide]	55.9 (≈ 285 µM)	10 ± 1.40	09 ± 1.20	10 ± 1.50	15 ± 1.70	16 ± 1.90	8.9 ± 0.97 (≈ 45.4 µM)	3.1 ± 0.1 (≈ 15.8 µM)	IC50 (HepG2 cells [5]): 4.6 ± 0.51 µg/mL (≈ 23.4 µM); IC50 (PC-3 cells): 11.9 ± 1.31 µg/mL (≈ 60.6 µM)
